Reference: ChEMBL document CHEMBL3232876, “Novel R-(+)-limonene-based thiosemicarbazones and their antitumor activity against human tumor cell lines” (Eur J Med Chem, 2014)
Active and inactive are the calls of the source. The rule behind the calls is not given here.

Assays:
786-0 = experiment: Growth inhibition of human 786-0 cells after 48 hrs by sulforhodamine B assay; format: functional; conditions: 786-0, 48 h
Summary of the method: (§1)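 Tumour lines from NCI and Vero from the Rio de Janeiro Cell Bank, grown in RPMI 1640 with 5% fetal bovine serum, with penicillin:streptomycin added to experimental cultures. Each compound was tested at four 10-fold dilutions; sulforhodamine B staining at time zero and 48 h. Proliferation was calculated against T0 and drug-free controls, and GI50 came from sigmoidal regression of the concentration-response curves. Representative experiment in triplicate.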

K562 = experiment: Growth inhibition of human K562 cells after 48 hrs by sulforhodamine B assay; format: functional; conditions: K562, 48 h; summary of the method: as §1
MCF7 = experiment: Growth inhibition of human MCF7 cells after 48 hrs by sulforhodamine B assay; format: functional; conditions: MCF7, 48 h; summary of the method: as §1
PC-3 [1] = experiment: Growth inhibition of human PC3 cells after 48 hrs by sulforhodamine B assay; format: functional; conditions: PC-3, 48 h; summary of the method: as §1
U-251 = experiment: Growth inhibition of human U251 cells after 48 hrs by sulforhodamine B assay; format: functional; conditions: U-251, 48 h; summary of the method: as §1
PC-3 [2] = experiment: Cytotoxicity against human PC3 cells assessed as cell death after 48 hrs by sulforhodamine B assay; format: functional
Summary of the method: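 NCI-supplied tumour cells in RPMI 1640 with 5% fetal bovine serum; experimental cultures also had penicillin:streptomycin. Cells were exposed for 48 h to four 10-fold concentrations (0.25 to 250 […]), with readings at time zero and at 48 h. LC50 (concentration giving 50% cell death) came from sigmoidal regression of concentration–response curves.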

[3] = Growth inhibition of human NCI-ADR-RES cells after 48 hrs by sulforhodamine B assay; format: functional; summary of the method: as §1
[4] = Growth inhibition of human UACC62 cells after 48 hrs by sulforhodamine B assay; format: functional; conditions: UACC-62, 48 h; summary of the method: as §1
Vero = experiment: (§2) Growth inhibition of African green monkey Vero cells after 48 hrs by sulforhodamine B assay; format: cell-based; conditions: chlorocebus sabaeus, vero, 48 h; summary of the method: as §1
[5] = as §2; format: cell-based; conditions: chlorocebus sabaeus, Vero cells; summary of the method: as §1
[6] = Growth inhibition of human OVCAR3 cells after 48 hrs by sulforhodamine B assay; format: functional; conditions: OVCAR-3, 48 h; summary of the method: as §1
HT-29 = experiment: Growth inhibition of human HT-29 cells after 48 hrs by sulforhodamine B assay; format: functional; conditions: HT-29, 48 h; summary of the method: as §1
NCI-H460 = experiment: Growth inhibition of human NCI-H460 cells after 48 hrs by sulforhodamine B assay; format: functional; conditions: NCI-H460, 48 h; summary of the method: as §1
[7] = Ratio of compound GI50 to paclitaxel GI50 for African green monkey Vero cells; format: ADME, cell-based; conditions: chlorocebus sabaeus, read-out: RatioGI50

| SMILES | GI50 (786-0) | TGI (786-0) | GI50 (K562) | TGI (K562) | GI50 (MCF7) | TGI (MCF7) | GI50 (PC-3 [1]) | TGI (PC-3 [1]) | GI50 (U-251) | TGI (U-251) | GI50 [3] | TGI [3] | GI50 [4] | TGI [4] | TGI (Vero) | GI50 at 48 h [5] | GI50 [6] | TGI [6] | GI50 (HT-29) | TGI (HT-29) | further results |
| --- | --- | --- | --- | --- | --- | --- | --- | --- | --- | --- | --- | --- | --- | --- | --- | --- | --- | --- | --- | --- | --- |
| CC1=CC[C@H](C(C)(C)NC(=S)N/N=C/c2ccccc2)CC1 | 9.9 µM | 67 µM | 6.3 µM | 47.6 µM | 8.4 µM | 84.4 µM | 1.3 µM | 5.7 µM | 26.3 µM | 71.4 µM | > 100 µM | > 100 µM | 31.6 µM | > 100 µM | > 100 µM | 20.5 µM | 8.7 µM | 20.6 µM | 8.8 µM | 22.2 µM | Activity (PC-3 [2]): Active; GI50 (NCI-H460): 13 µM; TGI (NCI-H460): 53.9 µM |
| COc1ccc(/C=N/NC(=S)NC(C)(C)[C@H]2CC=C(C)CC2)cc1 | 8.9 µM | 29.6 µM | 1.5 µM | 30.7 µM | 31.2 µM | 37.7 µM | < 0.04 µM | 1.2 µM | 11.4 µM | 71.9 µM | 43.8 µM | 50.4 µM | 13.3 µM | 70.4 µM | 70.1 µM | 12.2 µM | 7.9 µM | 21.2 µM | 8.4 µM | 33.6 µM | Activity (PC-3 [2]): Active; GI50 (NCI-H460): 22.5 µM; TGI (NCI-H460): 47.8 µM |
| CC1=CC[C@H](C(C)(C)NC(=S)N/N=C/c2ccccc2O)CC1 | 4.6 µM | 12.1 µM | 0.8 µM | > 100 µM | 2.2 µM | 17.5 µM | < 0.04 µM | 0.9 µM | 6.4 µM | 10.6 µM | 3.7 µM | 10.9 µM | 2.8 µM | 10.8 µM | 11.2 µM | 3.1 µM | 5.5 µM | 11.8 µM | 10.9 µM | 16.6 µM | selectivity ratio [7]: 100; CC50 (PC-3 [2]; PC-3, 48 h, read-out: LC50 (the source's name)): 12.3 µM; GI50 (NCI-H460): 1.9 µM; TGI (NCI-H460): 8.4 µM |
| CC1=CC[C@H](C(C)(C)NC(=S)N/N=C/c2ccc(N(C)C)cc2)CC1 | 87 µM | > 100 µM | 22.6 µM | > 100 µM | 26.8 µM | > 100 µM | < 0.04 µM | < 0.7 µM | 57.7 µM | > 100 µM | > 100 µM | > 100 µM | 45.1 µM | > 100 µM | > 100 µM | 75.6 µM | > 100 µM | > 100 µM | 46.5 µM | > 100 µM | Activity (PC-3 [2]): Active; GI50 (NCI-H460): 53.4 µM; TGI (NCI-H460): > 100 µM |
| CC1=CC[C@H](C(C)(C)NC(=S)N/N=C/c2ccccc2[N+](=O)[O-])CC1 | 68.5 µM | > 100 µM | 0.3 µM | > 100 µM | 1.2 µM | 94.7 µM | 1.7 µM | 6.4 µM | 20.2 µM | > 100 µM | 19.2 µM | > 100 µM | 10.6 µM | 92.2 µM | > 100 µM | 21.6 µM | 8.5 µM | 25.8 µM | 7.9 µM | 70.8 µM | Activity (PC-3 [2]): Active; GI50 (NCI-H460): 5 µM; TGI (NCI-H460): 32.7 µM |
